Laboratory results from ChEMBL document CHEMBL2321794, “Evaluation of difluoromethyl ketones as agonists of the γ-aminobutyric acid type B (GABAB) receptor” (J Med Chem, 2013).
The source made the active and inactive calls. The rule behind the calls is not given here.

Columns and labels:
HEK293 = assay: Cytotoxicity against HEK293 cells expressing human GABA-B B1/B2 receptor gene after 3 hrs by MTS assay; type: cell-based; conditions: hek293, 3 h
In short: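 MTS viability in HEK293 cells stably expressing human GABA-B1/B2 with Cre-luc reporter: about 65000 cells/well plated overnight, treated 3 h at 37 °C, 5% CO2 in Optimem, in triplicate. CellTiter Aqueous One reagent then added for 1.5 h; absorbance read at 490 nm.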

[1] = target: GABA-A receptor; alpha-1/beta-2/gamma-2 (Rattus norvegicus, UniProt P18508+P62813+P63138); assay: Agonist activity at rat GABA-A alpha1beta2gamma2 receptor expressed in human TSA201 cells by whole cell voltage-clamp method; type: cell-based
In short: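 Whole-cell voltage clamp at rt, holding potential −60 mV, in tsA201 cells transiently transfected (calcium phosphate) with rat α1, β2, γ2s subunits plus GFP (1:1:5:1); recorded the day after replating. Compounds applied at 100 μM via gap-free protocol; currents compared with response to 100 μM GABA. Intracellular NMDG-Cl/CsCl pH 7.2; extracellular NaCl/HEPES pH 7.4; 1 kHz filtering and sampling.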

GABA-B receptor = GABA-B receptor (Homo sapiens, UniProt O75899+Q9UBS5); assay: Agonist activity at human GABA-B B1/B2 receptor expressed in HEK293 cells assessed as inhibition of forskolin-stimulated cAMP accumulation after 3 hrs by luciferase reporter gene assay; type: functional, cell-based
Mus musculus [2] = assay: Anxiolytic activity in high alcohol preferring-2 mouse assessed as reduction of startle response under noise alone condition at 12.5 mg/kg, ip treated 25 mins prior to test; type: functional, organism-based; set-up: dose 12.5 mg/kg
In short: (§1)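 Experimentally naive HAP2 mice (16 male, 16 female, 316–332 days old). Given ip at 10 mL/kg in 10% DMSO/45% (w/v) 2-hydroxypropyl-β-cyclodextrin in distilled water, 25 min before the test. Conditioning 24 h prior: 40 trials of 30 s, 7 W light paired with 0.5 s, 0.8 mA foot shock at 2 min intervals. Startle force in grams excluding body weight, 70–71 dB background, sexes pooled.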

Mus musculus [3] = assay: Anxiolytic activity in high alcohol preferring-2 mouse assessed as reduction of startle response under light and noise condition at 12.5 mg/kg, ip treated 25 mins prior to test; type: functional, organism-based; set-up: dose 12.5 mg/kg; in short: as §1
Mus musculus [4] = assay: Anxiolytic activity in high alcohol preferring-2 mouse assessed as reduction of startle response under noise alone condition at 36 mg/kg, ip treated 25 mins prior to test; type: functional, organism-based; set-up: dose 36 mg/kg
In short: (§2)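 HAP2 mice, experimentally naive (16 male, 16 female, 316–332 days old), given compound ip at 10 mL/kg in 10% DMSO/45% (w/v) 2-hydroxypropyl-β-cyclodextrin in water, 25 min before test. Conditioning: 40 trials of 30 s light paired with 0.5 s, 0.8 mA foot shock; test 24 h later. Startle force in grams on noise-alone and light + noise trials, 70–71 dB background; sexes pooled.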

Mus musculus [5] = assay: Anxiolytic activity in high alcohol preferring-2 mouse assessed as reduction of startle response under light and noise condition at 36 mg/kg, ip treated 25 mins prior to test; type: functional, organism-based; set-up: dose 36 mg/kg; in short: as §2
[6] = target: T1, GABA-A receptor; alpha-1/beta-2/gamma-2 (Rattus norvegicus) (UniProt P18508+P62813+P63138); assay: Agonist activity at rat GABA-Aalpha1beta2gamma2 activity expressed in human TSA201 cells assessed as potentiation of 1 uM GABA-induced current amplitude at 100 uM by whole cell voltage-clamp method; type: cell-based
In short: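 Modulation test on tsA201 cells expressing rat α1β2γ2s GABA-A receptor under whole-cell voltage clamp at −60 mV, rt: 1 μM GABA applied alone or simultaneously with 100 μM compound; current amplitude normalized, mean ± SE, N = 5 cells.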

[7] = target: T1, GABA-A receptor; alpha-1/beta-2/gamma-2 (Rattus norvegicus); assay: Agonist activity at rat GABA-Aalpha1beta2gamma2 activity expressed in human TSA201 cells assessed as potentiation of 100 uM GABA-induced current amplitude at 100 uM by whole cell voltage-clamp method; type: cell-based
In short: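 Same whole-cell clamp setup (rat α1β2γ2s in tsA201, −60 mV, rt): 100 μM GABA, near-saturating, co-applied with 100 μM compound versus GABA alone; normalized current amplitude, mean ± SE, N = 5.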

Mus musculus [8] = assay: Anxiolytic activity in high alcohol preferring-2 mouse assessed as reduction of startle response under noise alone condition at 7.5 mg/kg, ip treated 25 mins prior to test; type: functional; conditions: route intraperitoneal
In short: (§3)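 Male and female HAP2 mice (7 of each, 133–142 days old) with prior startle testing, prepulse testing and vehicle or drug injections, followed by a 15-day washout and counterbalancing. Dosed ip (10 mL/kg, distilled water vehicle) 25 min before the test session. Light (30 s, 7 W) was paired with foot shock (0.5 s, 0.8 mA; 40 trials) 24 h earlier. Startle force in grams, sexes pooled, mean ± SEM.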

Mus musculus [9] = assay: Anxiolytic activity in high alcohol preferring-2 mouse assessed as reduction of startle response under light and noise condition at 7.5 mg/kg, ip treated 25 mins prior to test; type: functional; conditions: route intraperitoneal; in short: as §3

Chain of GABA-B receptor (Q9UBS5 whole entry): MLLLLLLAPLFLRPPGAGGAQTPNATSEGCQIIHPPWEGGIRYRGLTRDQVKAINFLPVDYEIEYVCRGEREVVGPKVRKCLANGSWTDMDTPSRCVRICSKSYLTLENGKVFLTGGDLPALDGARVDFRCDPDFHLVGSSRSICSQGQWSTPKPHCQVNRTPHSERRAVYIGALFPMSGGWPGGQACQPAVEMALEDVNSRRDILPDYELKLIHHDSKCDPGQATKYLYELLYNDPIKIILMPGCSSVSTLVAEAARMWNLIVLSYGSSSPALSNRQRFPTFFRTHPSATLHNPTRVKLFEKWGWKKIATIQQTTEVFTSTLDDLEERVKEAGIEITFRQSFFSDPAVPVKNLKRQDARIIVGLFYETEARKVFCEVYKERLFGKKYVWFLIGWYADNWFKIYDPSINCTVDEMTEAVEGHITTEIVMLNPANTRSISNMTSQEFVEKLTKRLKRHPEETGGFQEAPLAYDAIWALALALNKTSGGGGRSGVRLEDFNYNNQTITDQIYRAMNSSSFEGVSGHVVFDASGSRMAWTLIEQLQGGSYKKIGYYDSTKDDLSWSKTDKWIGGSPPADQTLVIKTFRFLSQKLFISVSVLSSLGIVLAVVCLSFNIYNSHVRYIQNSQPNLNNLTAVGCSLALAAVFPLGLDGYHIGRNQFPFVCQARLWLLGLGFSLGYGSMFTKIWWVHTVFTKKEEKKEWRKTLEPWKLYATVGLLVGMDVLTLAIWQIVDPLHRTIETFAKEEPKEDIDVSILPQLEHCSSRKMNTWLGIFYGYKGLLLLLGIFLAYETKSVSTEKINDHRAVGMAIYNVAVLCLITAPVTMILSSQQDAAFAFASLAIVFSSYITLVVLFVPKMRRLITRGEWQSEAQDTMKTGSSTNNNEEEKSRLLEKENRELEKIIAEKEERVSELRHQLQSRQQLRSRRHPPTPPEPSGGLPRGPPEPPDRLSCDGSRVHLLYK
Chain of GABA-B receptor (O75899 whole entry): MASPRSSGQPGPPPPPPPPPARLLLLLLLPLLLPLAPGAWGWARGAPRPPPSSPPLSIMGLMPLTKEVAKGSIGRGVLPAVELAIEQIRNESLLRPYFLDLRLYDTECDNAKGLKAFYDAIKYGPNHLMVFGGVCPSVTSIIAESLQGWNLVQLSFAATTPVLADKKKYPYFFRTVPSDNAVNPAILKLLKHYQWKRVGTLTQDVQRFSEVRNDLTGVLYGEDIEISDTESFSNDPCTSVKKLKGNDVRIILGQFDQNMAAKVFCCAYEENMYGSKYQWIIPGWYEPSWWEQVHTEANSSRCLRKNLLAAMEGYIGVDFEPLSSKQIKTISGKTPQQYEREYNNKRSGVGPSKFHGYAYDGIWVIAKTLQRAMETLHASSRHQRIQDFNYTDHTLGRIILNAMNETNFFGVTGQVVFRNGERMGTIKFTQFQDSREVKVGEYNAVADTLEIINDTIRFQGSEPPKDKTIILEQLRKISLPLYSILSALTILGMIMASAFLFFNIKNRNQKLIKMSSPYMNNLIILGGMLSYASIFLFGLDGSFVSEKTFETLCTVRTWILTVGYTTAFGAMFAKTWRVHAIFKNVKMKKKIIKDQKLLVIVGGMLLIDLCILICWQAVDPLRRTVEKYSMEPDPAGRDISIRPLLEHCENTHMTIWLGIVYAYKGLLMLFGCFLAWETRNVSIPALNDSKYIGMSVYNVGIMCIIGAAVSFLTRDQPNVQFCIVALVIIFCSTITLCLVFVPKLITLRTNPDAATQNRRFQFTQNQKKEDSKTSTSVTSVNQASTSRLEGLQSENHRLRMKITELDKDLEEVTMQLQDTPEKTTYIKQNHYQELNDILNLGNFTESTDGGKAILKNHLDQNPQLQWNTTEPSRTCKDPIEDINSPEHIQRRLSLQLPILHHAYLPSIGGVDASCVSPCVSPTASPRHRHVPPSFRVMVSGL
Chain of GABA-A receptor; alpha-1/beta-2/gamma-2 (P18508 whole entry): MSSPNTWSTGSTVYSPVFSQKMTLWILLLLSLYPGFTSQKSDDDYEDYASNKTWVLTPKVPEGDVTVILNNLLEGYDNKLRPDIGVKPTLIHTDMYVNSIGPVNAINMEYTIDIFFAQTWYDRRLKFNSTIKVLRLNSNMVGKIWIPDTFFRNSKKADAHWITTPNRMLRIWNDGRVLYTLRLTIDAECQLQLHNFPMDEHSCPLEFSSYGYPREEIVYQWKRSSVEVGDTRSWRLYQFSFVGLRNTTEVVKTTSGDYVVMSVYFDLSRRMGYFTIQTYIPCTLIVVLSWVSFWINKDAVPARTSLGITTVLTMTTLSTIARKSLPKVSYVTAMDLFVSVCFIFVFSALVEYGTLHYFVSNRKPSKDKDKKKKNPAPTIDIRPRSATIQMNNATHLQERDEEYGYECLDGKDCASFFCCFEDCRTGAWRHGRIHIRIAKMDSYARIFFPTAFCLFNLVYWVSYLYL
Chain of GABA-A receptor; alpha-1/beta-2/gamma-2 (P62813 whole entry): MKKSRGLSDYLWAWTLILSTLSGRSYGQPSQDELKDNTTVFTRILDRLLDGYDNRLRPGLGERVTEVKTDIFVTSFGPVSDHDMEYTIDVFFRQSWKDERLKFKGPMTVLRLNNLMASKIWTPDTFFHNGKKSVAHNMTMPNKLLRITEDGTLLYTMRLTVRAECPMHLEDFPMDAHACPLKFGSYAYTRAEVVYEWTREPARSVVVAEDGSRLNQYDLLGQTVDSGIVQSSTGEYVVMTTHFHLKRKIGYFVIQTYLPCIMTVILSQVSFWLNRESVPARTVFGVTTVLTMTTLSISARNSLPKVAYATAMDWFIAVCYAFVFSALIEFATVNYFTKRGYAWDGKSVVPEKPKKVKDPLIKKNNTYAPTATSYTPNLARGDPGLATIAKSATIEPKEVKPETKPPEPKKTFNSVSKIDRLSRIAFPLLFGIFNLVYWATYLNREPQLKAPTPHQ
Chain of GABA-A receptor; alpha-1/beta-2/gamma-2 (P63138 whole entry): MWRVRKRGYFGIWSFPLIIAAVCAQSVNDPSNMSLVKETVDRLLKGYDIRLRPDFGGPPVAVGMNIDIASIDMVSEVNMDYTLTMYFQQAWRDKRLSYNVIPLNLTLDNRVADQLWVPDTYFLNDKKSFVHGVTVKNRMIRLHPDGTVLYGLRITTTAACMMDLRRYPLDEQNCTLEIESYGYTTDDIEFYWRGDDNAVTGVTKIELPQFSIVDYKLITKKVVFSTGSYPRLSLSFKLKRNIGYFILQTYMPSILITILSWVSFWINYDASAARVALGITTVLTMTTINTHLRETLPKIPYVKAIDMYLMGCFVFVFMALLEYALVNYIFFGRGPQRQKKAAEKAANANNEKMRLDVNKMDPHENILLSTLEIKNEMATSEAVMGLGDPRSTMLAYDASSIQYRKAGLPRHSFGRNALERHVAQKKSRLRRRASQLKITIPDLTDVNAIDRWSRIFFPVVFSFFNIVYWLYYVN

CC(=O)c1ccc(C(O)C(F)(F)C(=O)C23CC4CC(CC(C4)C2)C3)cc1 (stereo unspecified)
Activity (HEK293): Non-toxic

CC1(C)C2CCC(C(O)C(F)(F)C(=O)c3ccc4c(c3)OCO4)C1C2 (racemic)
Activity (HEK293): Toxic

CC(=O)c1ccc(C(O)C(F)(F)C(=O)C23CC4CC(CC(C4)C2)C3)cc1 (racemic) [listing 1 of 2 here]
EC50 [1]: > 100 µM

O=C(C12CC3CC(CC(C3)C1)C2)C(F)(F)C(O)/C=C/c1ccccc1 (racemic)
EC50 [1]: > 100 µM
EC50 (GABA-B receptor): 40 µM

CC(=O)c1ccc(C(O)CC(=O)C23CC4CC(CC(C4)C2)C3)cc1 (racemic)
EC50 (GABA-B receptor): > 100 µM

COc1ccc(C(O)C(F)(F)C(=O)c2ccc3ccccc3c2)cc1 (racemic)
EC50 [1]: > 100 µM

CCC/C=C/C(O)C(F)(F)C(=O)c1ccc2ccccc2c1 (racemic)
EC50 [1]: > 100 µM

C/C=C/C=C/C(O)C(F)(F)C(=O)c1ccc2ccccc2c1 (racemic)
EC50 [1]: > 100 µM

O=C(c1ccc2ccccc2c1)C(F)(F)C(O)C1CCCCC1 (racemic)
EC50 [1]: > 100 µM

C/C=C/C=C/C(O)C(F)(F)C(=O)/C=C/CCCC (racemic)
EC50 (GABA-B receptor): > 100 µM

CC(C)(C)c1cc(C(C)(C)C)c2c(c1)C(O)(C(F)(F)F)C(=O)O2 (racemic)
EC50 [1]: > 100 µM
Activity (Mus musculus [2]): Active
Activity (Mus musculus [3]): Active

CC(=O)c1ccc(C(O)C(F)(F)C(=O)C23CC4CC(CC(C4)C2)C3)cc1 (racemic) [listing 2 of 2 here]
Activity (Mus musculus [4]): Active
Activity (Mus musculus [5]): Active
Activity [6]: inactive
Activity [7]: inactive

NCC(CC(=O)O)c1ccc(Cl)cc1 (racemic) [BACLOFEN]
Activity (Mus musculus [8]): 8.1 g
EC50 [1]: > 100 µM
Activity (Mus musculus [9]): 26.3 g
